Experimental data: ChEMBL document CHEMBL3244282, “Synthesis and evaluation of bis-dipeptide and bis-tripeptide analogues of actinomycin D” (1978)
Active and inactive are the calls of the source. No cut-off for these calls is given here. Starred links: 1 amine or outer side, 2 acyl side, 3 side chain; linkers in the order of their positions; H or OH if unused. Positions of bridges follow the written chain, without caps; N, C: chain ends. Non-standard residues stand in square brackets, D forms with d. Residues, ends and D or L forms follow the SMILES beside them. Chains are numbered I, II in the order given. Actinocin(1to9) = Cc1c2oc3c(C)ccc(C(=O)[*:2])c3nc-2c(C(=O)[*:1])c(N)c1=O; NMeV = CN[C@H](C(=O)O)C(C)C; Sar = CNCC(=O)O

What was measured:
[1] = tested on: P388; assay: Antitumor activity against mouse P388 cells allografted in CD2F1 mouse assessed as increase in life span at 25 mg/kg administered daily for 9 days; type: functional
Summary of the method: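 P-388 leukaemia in CD2F1 mice, screened by the NCI Drug Research and Development Program. Dosing was by daily injection for 9 days, up to 25 mg/kg per injection. The read-out was increased life span (ILS), with ILS >25% taken as the minimum for activity.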

[2] = tested on: Calf thymus DNA; assay: Binding affinity to calf thymus DNA assessed as hypochromic shift after 30 mins by spectral analysis; type: nucleic-acid assay; settings: Bos taurus
[3] = tested on: Calf thymus DNA; assay: Binding affinity to calf thymus DNA assessed as bathochromic shift after 30 mins by spectral analysis; type: nucleic-acid assay; settings: Bos taurus
[4] = tested on: Calf thymus DNA; assay: Binding affinity to calf thymus DNA assessed as isosbestic point after 30 mins by spectral analysis; type: nucleic-acid assay; settings: Bos taurus
[5] = tested on: Bacillus spizizenii; assay: Antibacterial activity against Bacillus subtilis ATCC 6633 at 40 ug/ml by cup-plate diffusion assay; type: functional; settings: read-out: IZ
Summary of the method: (§1)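 Cup-plate agar diffusion with 6-mm stainless steel cylinders on nutrient agar seeded with B. subtilis ATCC 6633, incubated at 37 °C. Activity is read as the zone of inhibition, compared with actinomycin D standards. On repeat assays, test concentrations were adjusted to give zones of roughly the same size as the standards.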

[6] = tested on: Bacillus spizizenii; assay: Antibacterial activity against Bacillus subtilis ATCC 6633 at 40 ug/ml by cup-plate diffusion assay relative to actinomycin D; type: functional; summary of the method: as §1
[7] = tested on: Calf thymus DNA; assay: Binding affinity to calf thymus DNA assessed as reduction in absorbance after 30 mins by spectral analysis; type: nucleic-acid assay; parameters: scale not given: the % may be the effect or the level left; settings: Bos taurus
[8] = tested on: Calf thymus DNA; assay: Binding affinity to calf thymus DNA at DNA/drug ratio of 25:1 after 30 mins by ultracentrifugation method; type: nucleic-acid assay; settings: Bos taurus
Summary of the method: (§2)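 Drug at about 5×10^-6 M with calf thymus DNA at 0, 1.94, 2.27, 3.35 and 9.45×10^-5 M in pH 7.00 1 M NaCl–0.008 M Tris buffer, equilibrated 30 min, then spun at 150 000g for 6 h at 25 °C. Free drug was measured in the supernatant. Bound drug was measured by dissolving the pellet in 50% DMF and reading A443 against drug in 50% DMF. Repeated at varied drug/DNA ratios.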

[9] = tested on: Bacillus spizizenii; assay: Antibacterial activity against Bacillus subtilis ATCC 6633 at 5 ug/ml by cup-plate diffusion assay; type: functional; settings: read-out: IZ; summary of the method: as §1
[10] = tested on: Bacillus spizizenii; assay: Antibacterial activity against Bacillus subtilis ATCC 6633 at 2.50 ug/ml by cup-plate diffusion assay; type: functional; settings: read-out: IZ; summary of the method: as §1
[11] = tested on: Bacillus spizizenii; assay: Antibacterial activity against Bacillus subtilis ATCC 6633 at 1.25 ug/ml by cup-plate diffusion assay; type: functional; settings: read-out: IZ; summary of the method: as §1
[12] = tested on: Bacillus spizizenii; assay: Antibacterial activity against Bacillus subtilis ATCC 6633 at 3.85 ug/ml by cup-plate diffusion assay; type: functional; settings: read-out: IZ; summary of the method: as §1
[13] = tested on: Bacillus spizizenii; assay: Antibacterial activity against Bacillus subtilis ATCC 6633 at 2.35 ug/ml by cup-plate diffusion assay; type: functional; settings: read-out: IZ; summary of the method: as §1
[14] = tested on: Bacillus spizizenii; assay: Antibacterial activity against Bacillus subtilis ATCC 6633 at 0.65 ug/ml by cup-plate diffusion assay; type: functional; settings: read-out: IZ; summary of the method: as §1
[15] = tested on: Calf thymus DNA; assay: Binding affinity to calf thymus DNA at DNA/drug ratio of 12:1 after 30 mins by ultracentrifugation method; type: nucleic-acid assay; settings: Bos taurus; summary of the method: as §2
[16] = tested on: Calf thymus DNA; assay: Binding affinity to calf thymus DNA after 30 mins by ultracentrifugation method; type: nucleic-acid assay; settings: Bos taurus; summary of the method: as §2

SMILES | Activity [1] | Activity [2] | Activity [3] | Activity [4] | zone of inhibition at 40 µg/mL [5] [mm] | Ratio [6] | Activity [7] [%] | Activity [8] [%] | zone of inhibition at 5 µg/mL [9] [mm] | zone of inhibition at 2.5 µg/mL [10] [mm] | zone of inhibition at 1.25 µg/mL [11] [mm] | zone of inhibition at 3.85 µg/mL [12] [mm] | zone of inhibition at 2.35 µg/mL [13] [mm] | zone of inhibition at 0.65 µg/mL [14] [mm] | Activity [15] [%] | Ka [16] [×10⁶ /M]
Cc1c2oc3c(C)ccc(C(=O)N[C@H](C(=O)N[C@@H](C(=O)NN)C(C)C)[C@@H](C)O)c3nc-2c(C(=O)N[C@H](C(=O)N[C@@H](C(=O)NN)C(C)C)[C@@H](C)O)c(N)c1=O | <=25% | inactive | inactive | inactive |  |  |  |  |  |  |  |  |  |  |  | 
COC(=O)[C@H](NC(=O)[C@@H](NC(=O)c1c2nc3c(C(=O)N[C@H](C(=O)N[C@@H](C(=O)OC)C(C)C)[C@@H](C)O)ccc(C)c3oc-2c(C)c(=O)c1N)[C@@H](C)O)C(C)C | <=25% | inactive | inactive | inactive | 16.6 | 9.6 | 10 | 30 |  |  |  |  |  |  |  | 
COC(=O)[C@H](NC(=O)[C@@H](NC(=O)c1c2nc3c(C(=O)N[C@H](C(=O)N[C@@H](C(=O)OC)C(C)C)[C@@H](C)OC(C)=O)ccc(C)c3oc-2c(C)c(=O)c1N)[C@@H](C)OC(C)=O)C(C)C | <=25% | inactive | inactive | inactive |  |  |  |  |  |  |  |  |  |  |  | 
Cc1c2oc3c(C)ccc(C(=O)N[C@@H]4C(=O)N[C@H](C(C)C)C(=O)N5CCC[C@H]5C(=O)N(C)CC(=O)N(C)[C@@H](C(C)C)C(=O)O[C@@H]4C)c3nc-2c(C(=O)N[C@@H]2C(=O)N[C@H](C(C)C)C(=O)N3CCC[C@H]3C(=O)N(C)CC(=O)N(C)[C@@H](C(C)C)C(=O)O[C@@H]2C)c(N)c1=O [DACTINOMYCIN] (I: T[dV]P[Sar][NMeV] / II: T[dV]P[Sar][NMeV]; ester I:1-I:C, II:1-II:C; linker I:N-II:N via Actinocin(1to9)) | <=25% | Active | Active | Active |  |  | 30 | 85 | 18.2 | 14.5 | 11.1 | 16.6 | 14.3 | 8.5 | 70 | 1.56
CNC(=O)[C@H](NC(=O)[C@@H](NC(=O)c1c2nc3c(C(=O)N[C@H](C(=O)N[C@@H](C(=O)NC)C(C)C)[C@@H](C)O)ccc(C)c3oc-2c(C)c(=O)c1N)[C@@H](C)O)C(C)C | <=25% | inactive | inactive | inactive | 8.5 | 1.1 |  |  |  |  |  |  |  |  | 17 | 
COC(=O)[C@@H]1CCCN1C(=O)[C@H](NC(=O)[C@@H](NC(=O)c1c2nc3c(C(=O)N[C@H](C(=O)N[C@@H](C(=O)N4CCC[C@H]4C(=O)OC)C(C)C)[C@@H](C)O)ccc(C)c3oc-2c(C)c(=O)c1N)[C@@H](C)O)C(C)C | <=25% | inactive | inactive | inactive |  |  |  |  |  |  |  |  |  |  |  | 
Cc1c2oc3c(C)ccc(C(=O)N[C@H](C(=O)N[C@@H](C(=O)NCCO)C(C)C)[C@@H](C)O)c3nc-2c(C(=O)N[C@H](C(=O)N[C@@H](C(=O)NCCO)C(C)C)[C@@H](C)O)c(N)c1=O | <=25% | inactive | inactive | inactive |  |  |  |  |  |  |  |  |  |  |  | 
Cc1c2oc3c(C)ccc(C(=O)N[C@H](C(=O)N[C@@H](C(=O)O)C(C)C)[C@@H](C)O)c3nc-2c(C(=O)N[C@H](C(=O)N[C@@H](C(=O)O)C(C)C)[C@@H](C)O)c(N)c1=O | <=25% | inactive | inactive | inactive | 14.3 | 5.3 |  |  |  |  |  |  |  |  |  | 
COC(=O)[C@@H]1CC(=O)CN1C(=O)[C@H](NC(=O)[C@@H](NC(=O)c1c2nc3c(C(=O)N[C@H](C(=O)N[C@@H](C(=O)N4CC(=O)C[C@H]4C(=O)OC)C(C)C)[C@@H](C)O)ccc(C)c3oc-2c(C)c(=O)c1N)[C@@H](C)O)C(C)C | <=25% | inactive | inactive | inactive |  |  |  |  |  |  |  |  |  |  |  | 
